≈ marks a conversion by molar mass, not a printed value.
Legend:
[1] = system: Pseudomonas aeruginosa PAO1; assay: Activity of wild type Pseudomonas aeruginosa PAO1 Beta-lactamase assessed as nitrocefin hydrolysis per mg of protein by spectrophotometry
Summary of the method: (§1)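 Cells grown to OD600 1.0, pelleted and resuspended in 0.1 M KH2PO4-Na2HPO4 pH 7.0. Crude extract made by two freeze-thaw cycles plus sonication on ice. β-Lactamase read as absorbance change at 485 nm with 50 µM nitrocefin in the same pH 7.0 phosphate buffer. Extract protein measured by BCA against a bovine serum albumin standard.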

Pseudomonas aeruginosa [2] = assay: Antimicrobial activity against Pseudomonas aeruginosa PA14 PA0908 harboring mutation in hypothetical protein by Etest method; assay type: functional
Summary of the method: (§2)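 Overnight LB cultures (37°C) diluted in sterile 0.85% NaCl to about 1 × 10^7 CFU/ml. 100 µl spread on Mueller-Hinton agar, one Etest strip per plate, 18 h at 37°C. Ceftazidime, imipenem and meropenem tested. Wild-type PA14 plate included in each set. Each mutant verified in triplicate.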

Pseudomonas aeruginosa [3] = assay: Antimicrobial activity against Pseudomonas aeruginosa PA14 PA4007 harboring proA mutant gene by Etest method; assay type: functional
Summary of the method: (§3)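 Etest MIC. Overnight LB cultures at 37°C were diluted in sterile 0.85% NaCl to about 1 × 10^7 CFU/ml. 100 µl was spread on Mueller-Hinton agar, one strip was placed per plate, and plates were incubated at 37°C for 18 h. Equal cell numbers were seeded per plate, and results were verified in triplicate. PA14 wild type was included in each set as a susceptibility control.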

Pseudomonas aeruginosa [4] = assay: Antimicrobial activity against Pseudomonas aeruginosa PA14 PA3818 harboring suhB mutant gene by Etest method; assay type: functional; summary of the method: as §3
Pseudomonas aeruginosa [5] = assay: Antimicrobial activity against Pseudomonas aeruginosa PA14 PA4088 harboring mutation in putative aminotransferase by Etest method; assay type: functional; summary of the method: as §3
Pseudomonas aeruginosa [6] = assay: Antimicrobial activity against Pseudomonas aeruginosa PA14 PA4527 harboring pilC mutant gene by Etest method; assay type: functional; summary of the method: as §3
Pseudomonas aeruginosa [7] = assay: Antimicrobial activity against Pseudomonas aeruginosa PA14 PA3704 harboring wspE mutant gene by Etest method; assay type: functional; summary of the method: as §3
Pseudomonas aeruginosa [8] = assay: Antimicrobial activity against Pseudomonas aeruginosa PA14 PA0427 harboring oprM mutant gene by Etest method; assay type: functional; summary of the method: as §2
Pseudomonas aeruginosa [9] = assay: Antimicrobial activity against Pseudomonas aeruginosa PA14 PA2023 harboring galU mutant gene by Etest method; assay type: functional; summary of the method: as §2
Pseudomonas aeruginosa [10] = assay: Antimicrobial activity against Pseudomonas aeruginosa PA14 PA0011 harboring mutation in putative 2-OH-lauroyltransferase by Etest method; assay type: functional; summary of the method: as §2
[11] = system: Pseudomonas aeruginosa PAO1; assay: Activity of Beta-lactamase in Pseudomonas aeruginosa PAO1 PA3047 harboring dacB mutant gene assessed as nitrocefin hydrolysis per mg of protein by spectrophotometry; summary of the method: as §1
Pseudomonas aeruginosa [12] = assay: Antimicrobial activity against Pseudomonas aeruginosa PA14 PA3262 harboring fklB mutant gene by Etest method; assay type: functional; summary of the method: as §3
Pseudomonas aeruginosa [13] = assay: Antimicrobial activity against Pseudomonas aeruginosa PA14 PA2970 harboring rpmF mutant gene by Etest method; assay type: functional; summary of the method: as §2
Pseudomonas aeruginosa [14] = assay: Antimicrobial activity against Pseudomonas aeruginosa PA14 PA0402 harboring pyrB mutant gene by Etest method; assay type: functional; summary of the method: as §2
Pseudomonas aeruginosa [15] = assay: Antimicrobial activity against Pseudomonas aeruginosa PA14 PA3589 harboring mutation in acetyl-coenzyme A (CoA) acetyltransferase (thiolase) by Etest method; assay type: functional; summary of the method: as §3
Pseudomonas aeruginosa [16] = assay: Antimicrobial activity against Pseudomonas aeruginosa PA14 PA3247 harboring mutation in putative aspartyl aminopeptidase by Etest method; assay type: functional; summary of the method: as §2
Pseudomonas aeruginosa [17] = assay: Antimicrobial activity against Pseudomonas aeruginosa PA14 PA4402 harboring argJ mutant gene by Etest method; assay type: functional; summary of the method: as §3
Pseudomonas aeruginosa [18] = assay: Antimicrobial activity against Pseudomonas aeruginosa PA14 PA2615 harboring ftsK mutant gene by Etest method; assay type: functional; summary of the method: as §2
Pseudomonas aeruginosa [19] = assay: Antimicrobial activity against Pseudomonas aeruginosa PA14 PA3800 harboring mutation in conserved hypothetical protein by Etest method; assay type: functional; summary of the method: as §3
Pseudomonas aeruginosa [20] = assay: Antimicrobial activity against Pseudomonas aeruginosa PA14 PA3649 harboring mutation in putative membrane-associated zinc metalloprotease by Etest method; assay type: functional; summary of the method: as §3
[21] = system: Pseudomonas aeruginosa PA14; assay: Activity of Beta-lactamase in Pseudomonas aeruginosa PA14 PA3047 harboring dacB mutant gene assessed as nitrocefin hydrolysis per mg of protein by spectrophotometry; summary of the method: as §1
Pseudomonas aeruginosa [22] = assay: Antimicrobial activity against Pseudomonas aeruginosa PA14 PA3145 harboring wbpL mutant gene by Etest method; assay type: functional; summary of the method: as §2
[23] = system: Pseudomonas aeruginosa PA14; assay: Activity of Beta-lactamase in Pseudomonas aeruginosa PA14 PA4522 harboring ampD mutant gene assessed as nitrocefin hydrolysis per mg of protein by spectrophotometry; summary of the method: as §1
Pseudomonas aeruginosa [24] = assay: Antimicrobial activity against Pseudomonas aeruginosa PA14 PA5174 harboring mutation in putative beta-ketoacyl synthase by Etest method; assay type: functional; summary of the method: as §3
[25] = system: Pseudomonas aeruginosa PA14; assay: Activity of Beta-lactamase in Pseudomonas aeruginosa PA14 PA4109 harboring ampR mutant gene assessed as nitrocefin hydrolysis per mg of protein by spectrophotometry; summary of the method: as §1
Pseudomonas aeruginosa [26] = assay: Antimicrobial activity against Pseudomonas aeruginosa PA14 PA0764 harboring mucB mutant gene by Etest method; assay type: functional; summary of the method: as §2
Pseudomonas aeruginosa [27] = assay: Antimicrobial activity against Pseudomonas aeruginosa PA14 PA0807 harboring ampDh3 mutant gene by Etest method; assay type: functional; summary of the method: as §2
Pseudomonas aeruginosa [28] = assay: Antimicrobial activity against Pseudomonas aeruginosa PA14 PA0503 harboring mutation in Putative biotin synthesis protein BioC by Etest method; assay type: functional; summary of the method: as §2
Pseudomonas aeruginosa [29] = assay: Antimicrobial activity against Pseudomonas aeruginosa PA14 PA2797 harboring mutation in putative anti-anti-sigma factor by Etest method; assay type: functional; summary of the method: as §2
Pseudomonas aeruginosa [30] = assay: Antimicrobial activity against Pseudomonas aeruginosa PA14 PA5000 harboring wapR mutant gene by Etest method; assay type: functional; summary of the method: as §3
Pseudomonas aeruginosa [31] = assay: Antimicrobial activity against Pseudomonas aeruginosa PA14 PA4069 harboring mutation in putative dTDP-4-rhamnose reductase-related protein by Etest method; assay type: functional; summary of the method: as §3
[32] = system: Pseudomonas aeruginosa PAO1; assay: Activity of Beta-lactamase in Pseudomonas aeruginosa PAO1 PA4020 harboring mpl mutant gene assessed as nitrocefin hydrolysis per mg of protein by spectrophotometry; summary of the method: as §1
Pseudomonas aeruginosa [33] = assay: Antimicrobial activity against Pseudomonas aeruginosa PA14 PA4109 harboring ampR mutant gene by Etest method; assay type: functional; summary of the method: as §3
Pseudomonas aeruginosa [34] = assay: Antimicrobial activity against Pseudomonas aeruginosa PA14 PA5005 harboring mutation in putative carbamoyltransferase by Etest method; assay type: functional; summary of the method: as §3
Pseudomonas aeruginosa [35] = assay: Antimicrobial activity against Pseudomonas aeruginosa PA14 PA4393 harboring mutation in putative permease by Etest method; assay type: functional; summary of the method: as §3
Pseudomonas aeruginosa [36] = assay: Antimicrobial activity against Pseudomonas aeruginosa PA14 PA5130 harboring mutation in putative rhodanese-like domain protein by Etest method; assay type: functional; summary of the method: as §3
Pseudomonas aeruginosa [37] = assay: Antimicrobial activity against Pseudomonas aeruginosa PA14 PA4753 harboring mutation in putative RNA-binding protein by Etest method; assay type: functional; summary of the method: as §3

SMILES: CC(C)(O/N=C(\C(=O)N[C@@H]1C(=O)N2C(C(=O)[O-])=C(C[n+]3ccccc3)CS[C@H]12)c1csc(N)n1)C(=O)O [CEFTAZIDIME]
- Activity [1]: 6.9 nmol/min
- MIC (Pseudomonas aeruginosa [2]): 2 µg/mL (≈ 3.66 µM)
- MIC (Pseudomonas aeruginosa [3]): 0.75 µg/mL (≈ 1.37 µM)
- MIC (Pseudomonas aeruginosa [4]): 0.5 µg/mL (≈ 0.915 µM)
- MIC (Pseudomonas aeruginosa [5]): 0.25 µg/mL (≈ 0.457 µM)
- MIC (Pseudomonas aeruginosa [6]): 2 µg/mL (≈ 3.66 µM)
- MIC (Pseudomonas aeruginosa [7]): 2 µg/mL (≈ 3.66 µM)
- MIC (Pseudomonas aeruginosa [8]): 0.38 µg/mL (≈ 0.695 µM)
- MIC (Pseudomonas aeruginosa [9]): 3 µg/mL (≈ 5.49 µM)
- MIC (Pseudomonas aeruginosa [10]): 0.38 µg/mL (≈ 0.695 µM)
- Activity [11]: 274 nmol/min
- MIC (Pseudomonas aeruginosa [12]): 0.75 µg/mL (≈ 1.37 µM)
- MIC (Pseudomonas aeruginosa [13]): 0.5 µg/mL (≈ 0.915 µM)
- MIC (Pseudomonas aeruginosa [14]): 0.38 µg/mL (≈ 0.695 µM)
- MIC (Pseudomonas aeruginosa [15]): 2 µg/mL (≈ 3.66 µM)
- MIC (Pseudomonas aeruginosa [16]): 2 µg/mL (≈ 3.66 µM)
- MIC (Pseudomonas aeruginosa [17]): 3 µg/mL (≈ 5.49 µM)
- MIC (Pseudomonas aeruginosa [18]): 0.25 µg/mL (≈ 0.457 µM)
- MIC (Pseudomonas aeruginosa [19]): 0.25 µg/mL (≈ 0.457 µM)
- MIC (Pseudomonas aeruginosa [20]): 0.5 µg/mL (≈ 0.915 µM)
- Activity [21]: 110 nmol/min
- MIC (Pseudomonas aeruginosa [22]): 2 µg/mL (≈ 3.66 µM)
- Activity [23]: 31 nmol/min
- MIC (Pseudomonas aeruginosa [24]): 1 µg/mL (≈ 1.83 µM)
- Activity [25]: 257 nmol/min
- MIC (Pseudomonas aeruginosa [26]): 0.75 µg/mL (≈ 1.37 µM)
- MIC (Pseudomonas aeruginosa [27]): 0.75 µg/mL (≈ 1.37 µM)
- MIC (Pseudomonas aeruginosa [28]): 0.5 µg/mL (≈ 0.915 µM)
- MIC (Pseudomonas aeruginosa [29]): 3 µg/mL (≈ 5.49 µM)
- MIC (Pseudomonas aeruginosa [30]): 4 µg/mL (≈ 7.32 µM)
- MIC (Pseudomonas aeruginosa [31]): 0.75 µg/mL (≈ 1.37 µM)
- Activity [32]: 168 nmol/min
- MIC (Pseudomonas aeruginosa [33]): 4 µg/mL (≈ 7.32 µM)
- MIC (Pseudomonas aeruginosa [34]): 3 µg/mL (≈ 5.49 µM)
- MIC (Pseudomonas aeruginosa [35]): 0.75 µg/mL (≈ 1.37 µM)
- MIC (Pseudomonas aeruginosa [36]): 0.75 µg/mL (≈ 1.37 µM)
- MIC (Pseudomonas aeruginosa [37]): 0.25 µg/mL (≈ 0.457 µM)
